Reference: ChEMBL document CHEMBL4052630, “Design, synthesis and evaluation of scutellarein-O-acetamidoalkylbenzylamines as potential multifunctional agents for the treatment of Alzheimer's disease” (Eur J Med Chem, 2017)

What was measured:
Acetylcholinesterase [1] = biological target: Acetylcholinesterase (Electrophorus electricus, UniProt O42275); assay: Inhibition of electric eel AChE using acetylthiocholine iodide as substrate after 15 mins by Ellman's method
SH-SY5Y = assay: Cytotoxicity against human SH-SY5Y cells assessed as reduction in cell viability up to 10 uM after 24 hrs by MTT assay; type: cell-based
How it was run: (§1)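 SH-SY5Y cells grown in DMEM with 10% FBS at 37 °C, 5% CO2, seeded 4 × 10^4 cells/well and incubated 24 h. Compounds given at 1, 10 and 100 µM (1% DMSO final) for 24 h. MTT (5 mg/ml) added for 4 h, cells lysed overnight in DMF/SDS, absorbance read at 590 nm against control. Three independent experiments.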

PC-12 [2] = assay: Neuroprotective activity against H2O2 induced cell injury in rat PC12 cells assessed as increase in cell viability preincubated for 24 hrs followed by incubation with H2O2 for 2 hrs measured after 24 hrs by MTT assay; type: functional, cell-based
How it was run: (§2)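 PC12 cells in phenol-red-free DMEM with 10% FCS, plated at 10^5 cells/well. Cells preincubated 24 h with compound (1.0 or 10.0 µM; dissolved in 2% DMSO, diluted in PBS), then exposed to H2O2 100 µM for 2 h. Medium replaced; viability assessed 24 h later by MTT (4 h, 37 °C), lysis in DMF/SDS, A590.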

Acetylcholinesterase [3] = biological target: T1, Acetylcholinesterase (Rattus norvegicus, UniProt P37136); assay: Inhibition of rat cortex homogenate AChE using acetylthiocholine iodide as substrate after 15 mins in presence of BuChE inhibitor iso-OMPA by Ellman's method
T1 sequence (P37136 whole entry): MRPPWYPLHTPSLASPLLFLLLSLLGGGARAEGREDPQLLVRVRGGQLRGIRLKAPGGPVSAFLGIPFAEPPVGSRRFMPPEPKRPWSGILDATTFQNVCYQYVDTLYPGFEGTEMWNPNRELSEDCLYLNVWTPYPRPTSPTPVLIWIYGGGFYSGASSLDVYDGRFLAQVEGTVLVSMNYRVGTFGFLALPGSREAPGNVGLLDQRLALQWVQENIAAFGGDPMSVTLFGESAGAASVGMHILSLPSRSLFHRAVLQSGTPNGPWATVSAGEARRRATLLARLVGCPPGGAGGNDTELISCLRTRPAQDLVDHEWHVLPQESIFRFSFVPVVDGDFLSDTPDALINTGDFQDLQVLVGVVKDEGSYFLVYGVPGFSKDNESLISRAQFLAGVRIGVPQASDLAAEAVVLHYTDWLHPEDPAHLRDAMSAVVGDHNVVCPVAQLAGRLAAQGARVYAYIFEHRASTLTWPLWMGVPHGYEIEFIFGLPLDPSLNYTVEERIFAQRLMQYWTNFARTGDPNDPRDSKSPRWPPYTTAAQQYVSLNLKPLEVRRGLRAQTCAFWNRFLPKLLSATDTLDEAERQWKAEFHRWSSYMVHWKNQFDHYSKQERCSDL

[4] = Inhibition of rat serum BuChE using butyrylthiocholine iodide as substrate after 15 mins by Ellman's method; type: ADME
[5] = Antioxidant activity assessed as trolox equivalents of AAPH radical scavenging activity at 1 to 10 uM preincubated for 15 mins followed by AAPH addition measured every 60 sec for 90 mins by ORAC-FL assay; type: functional
How it was run: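 ORAC-FL in 75 mM phosphate buffer pH 7.4. Compound at 1–10 µM with fluorescein (150 nM final), pre-incubated 15 min at 37 °C, then AAPH added (12 mM final). Fluorescence read every minute for 90 min, ex 485/em 535 nm. Curves normalised to the FL+AAPH blank. Trolox standard 1–8 µM. Duplicates, ≥3 independent assays. Results given as µM Trolox equivalent per µM compound.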

PC-12 [6] = assay: Neuroprotective activity against H2O2 induced cell injury in rat PC12 cells assessed as cell viability at 1 uM preincubated for 24 hrs followed by incubation with H2O2 for 2 hrs measured after 24 hrs by MTT assay (reference value: 43.9%); type: functional; details: read-out: Activity; how it was run: as §2
[7] = Solubility of the compound in water; type: physicochemical; details: buffer
[8] = Solubility of the compound in DMEM in presence of 10% FBS; type: physicochemical
PC-12 [9] = assay: Neuroprotective activity against H2O2-induced cell injury in rat PC12 cells assessed as cell viability at 10 uM preincubated for 24 hrs followed by incubation with H2O2 for 2 hrs measured after 24 hrs by MTT assay (reference value: 43.9%); type: functional; details: read-out: Activity; how it was run: as §2
[10] = biological target: Amyloid-beta precursor protein (Homo sapiens) (UniProt P05067); assay: Inhibition of amyloid beta (1 to 42) (unknown origin) self aggregation at 25 uM after 24 hrs by ThT-based fluorometric method relative to control
How it was run: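 Aβ1-42 (25 µM final) incubated at 37 °C for 24 h ± compound in 50 mM phosphate buffer pH 7.4, with DMSO stocks diluted in buffer. Then 5 µM thioflavin T in 50 mM glycine-NaOH pH 8.5 was added and read at ex 446/em 490 nm. Run in triplicate. % inhibition = (1−IFi/IFc)×100 after background subtraction.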

[11] = Cytotoxicity against human SH-SY5Y cells assessed as cell viability at 100 uM after 24 hrs by MTT assay relative to control; type: cell-based; details: read-out: Activity; how it was run: as §1
Rattus norvegicus = organism: Rattus norvegicus; assay: Selectivity index, ratio of IC50 for rat serum BuChE to IC50 for rat cortex homogenate AChE
How it was run: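 Modified Ellman assay. AChE from 5% rat cortex homogenate, pre-incubated 5 min with iso-OMPA (4.0 mmol/L). BuChE from 25% rat serum. Enzyme incubated with compound (<1% DMSO) and acetyl- or butyrylthiocholine iodide (1 mmol/L) in phosphate buffer pH 7.4 for 15 min at 37 °C. DTNB added, read at 405 nm. IC50 from 3 independent experiments. Index = BuChE IC50/AChE IC50.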

Acetylcholinesterase [12] = biological target: Acetylcholinesterase (Homo sapiens, UniProt P22303); assay: Inhibition of human erythrocyte AChE using acetylthiocholine iodide as substrate after 15 mins by Ellman's method
Sequence of Acetylcholinesterase (Homo sapiens, UniProt P22303) (P22303 whole entry): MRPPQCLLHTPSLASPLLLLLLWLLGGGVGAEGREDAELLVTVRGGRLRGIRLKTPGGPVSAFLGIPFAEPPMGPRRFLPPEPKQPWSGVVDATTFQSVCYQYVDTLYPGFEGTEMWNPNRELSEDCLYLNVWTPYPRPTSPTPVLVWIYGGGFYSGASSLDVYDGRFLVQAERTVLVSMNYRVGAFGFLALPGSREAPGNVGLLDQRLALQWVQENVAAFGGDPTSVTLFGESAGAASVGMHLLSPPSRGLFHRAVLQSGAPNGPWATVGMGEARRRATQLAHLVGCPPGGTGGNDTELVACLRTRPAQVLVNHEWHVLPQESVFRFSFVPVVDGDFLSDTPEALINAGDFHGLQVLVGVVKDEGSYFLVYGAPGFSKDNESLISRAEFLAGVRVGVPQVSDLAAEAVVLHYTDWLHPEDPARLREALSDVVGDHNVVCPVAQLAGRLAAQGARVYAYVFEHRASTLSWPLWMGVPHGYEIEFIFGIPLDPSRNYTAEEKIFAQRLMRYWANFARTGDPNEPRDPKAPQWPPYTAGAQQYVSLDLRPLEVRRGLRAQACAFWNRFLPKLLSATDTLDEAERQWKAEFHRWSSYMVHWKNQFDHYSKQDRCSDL

Sequence of Acetylcholinesterase (Electrophorus electricus, UniProt O42275) (O42275 whole entry): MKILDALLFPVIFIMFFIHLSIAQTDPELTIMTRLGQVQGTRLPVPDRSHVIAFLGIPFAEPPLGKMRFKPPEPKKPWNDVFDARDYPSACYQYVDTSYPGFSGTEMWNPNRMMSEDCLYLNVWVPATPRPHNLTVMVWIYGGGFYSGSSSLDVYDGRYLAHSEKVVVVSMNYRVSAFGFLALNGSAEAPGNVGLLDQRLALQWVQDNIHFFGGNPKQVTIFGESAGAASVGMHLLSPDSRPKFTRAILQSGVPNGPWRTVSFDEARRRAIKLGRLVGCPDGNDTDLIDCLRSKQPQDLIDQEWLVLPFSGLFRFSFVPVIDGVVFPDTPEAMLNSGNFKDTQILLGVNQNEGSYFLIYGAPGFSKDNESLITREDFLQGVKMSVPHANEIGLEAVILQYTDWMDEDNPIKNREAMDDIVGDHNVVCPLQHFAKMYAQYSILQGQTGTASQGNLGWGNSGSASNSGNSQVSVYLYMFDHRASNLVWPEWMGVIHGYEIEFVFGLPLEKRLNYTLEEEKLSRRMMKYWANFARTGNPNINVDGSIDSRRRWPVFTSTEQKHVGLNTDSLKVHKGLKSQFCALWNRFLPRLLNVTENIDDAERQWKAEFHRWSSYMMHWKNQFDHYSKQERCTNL
Sequence of Amyloid-beta precursor protein (Homo sapiens) (P05067 whole entry): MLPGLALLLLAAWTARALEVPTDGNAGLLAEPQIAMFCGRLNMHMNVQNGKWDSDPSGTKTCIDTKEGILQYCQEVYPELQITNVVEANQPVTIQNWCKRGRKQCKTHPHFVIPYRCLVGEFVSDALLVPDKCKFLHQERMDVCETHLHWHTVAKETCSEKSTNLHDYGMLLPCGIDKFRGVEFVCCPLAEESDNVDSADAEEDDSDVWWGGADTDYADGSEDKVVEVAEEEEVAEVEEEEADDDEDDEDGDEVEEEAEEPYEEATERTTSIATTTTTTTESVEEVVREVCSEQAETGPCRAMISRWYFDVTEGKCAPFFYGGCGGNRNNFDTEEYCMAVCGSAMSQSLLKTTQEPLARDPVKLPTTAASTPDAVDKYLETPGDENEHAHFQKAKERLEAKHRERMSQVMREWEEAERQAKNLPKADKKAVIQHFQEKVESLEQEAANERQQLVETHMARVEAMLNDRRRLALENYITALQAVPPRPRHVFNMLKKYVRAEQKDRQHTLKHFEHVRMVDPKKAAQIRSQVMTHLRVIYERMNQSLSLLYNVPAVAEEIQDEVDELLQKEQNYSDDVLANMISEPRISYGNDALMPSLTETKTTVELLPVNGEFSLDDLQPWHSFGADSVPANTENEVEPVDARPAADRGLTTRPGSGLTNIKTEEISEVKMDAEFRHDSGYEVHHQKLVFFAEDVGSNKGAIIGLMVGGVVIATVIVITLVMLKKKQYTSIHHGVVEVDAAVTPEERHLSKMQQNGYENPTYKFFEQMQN

CCN(CCCCNC(=O)COc1ccc(-c2cc(=O)c3c(OC)c(OC)c(OC)cc3o2)cc1)Cc1ccccc1OC
IC50 (Acetylcholinesterase [1]): 9770 nM | Activity (SH-SY5Y): Non-Toxic | Activity (PC-12 [2]): Dose-dependent effect | IC50 (Acetylcholinesterase [3]): 74 nM | IC50 [4]: > 500000 nM | Activity [5]: 0.38 equiv | viability at 1 µM (PC-12 [6]): 60.1% | solubility [7]: Insoluble | solubility [8]: Insoluble | viability at 10 µM (PC-12 [9]): 63.3% | inhibition [10]: 44.7% | viability at 24 h, 100 µM [11]: 79.4% | Ratio IC50 (Rattus norvegicus): > 6760 | IC50 (Acetylcholinesterase [12]): 63 nM
